According to ChEMBL document CHEMBL1123904, “Synthesis, structure, and biological activity of certain 2-deoxy-beta-D-ribo-hexopyranosyl nucleosides and nucleotides” (J Med Chem, 1987):

Tests used:
Human alphaherpesvirus 2 = assay: In vitro antiviral activity Virus rating (VR) determined by comparing CPE development in drug-treated cells (T) and virus control cells (C) against, Herpes simplex virus-2; type: functional
In short: (§1)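 Vero (African green monkey kidney) cells in 10% FBS DMEM, seeded 4 × 10^4 cells/well, confluent over 24 h at 37 °C, 5% CO2. Virus (amount giving full monolayer destruction in 72 h; HSV-2 strain 333, measles Edmonston, para 3 C243) adsorbed 30 min. Compound added after adsorption at seven 0.5-log steps, final 5 × 10^-6 to 5 × 10^-3 M. Duplicate infected wells, single uninfected wells for toxicity.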

Vaccinia virus = assay: In vitro antiviral activity Virus rating (VR) determined by comparing CPE development in drug-treated cells (T) and virus control cells (C) against, Vaccinia virus; type: functional, Orthopoxvirus vaccinia
Measles morbillivirus = assay: In vitro antiviral activity Virus rating (VR) determined by comparing CPE development in drug-treated cells (T) and virus control cells (C) against, measles; type: functional; in short: as §1
Human respirovirus 3 = assay: In vitro antiviral activity Virus rating (VR) determined by comparing CPE development in drug-treated cells (T) and virus control cells (C) against, parainfluenza type 3 (para 3); type: functional; in short: as §1
[1] = Ability of inhibit mammalian uridine phosphorylase
Adenosine deaminase = biological target: T1, Adenosine deaminase (Bos taurus, UniProt P56658); assay: Ability to inhibit adenosine deaminase
T1 sequence (P56658 whole entry): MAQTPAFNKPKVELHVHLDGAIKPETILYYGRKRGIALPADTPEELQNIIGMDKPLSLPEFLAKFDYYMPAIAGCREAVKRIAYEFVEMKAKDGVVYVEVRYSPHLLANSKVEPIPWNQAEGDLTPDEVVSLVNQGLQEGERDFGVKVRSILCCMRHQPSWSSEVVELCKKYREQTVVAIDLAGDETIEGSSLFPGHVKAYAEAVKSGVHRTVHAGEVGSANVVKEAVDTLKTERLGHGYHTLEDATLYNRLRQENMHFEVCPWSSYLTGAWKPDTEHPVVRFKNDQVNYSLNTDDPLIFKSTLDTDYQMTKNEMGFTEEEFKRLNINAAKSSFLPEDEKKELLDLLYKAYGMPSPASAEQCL
In short: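 Calf intestine adenosine deaminase; substrate and inhibitor kinetic parameters measured spectrophotometrically.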

Structure (SMILES)	VR (Human alphaherpesvirus 2)	VR (Vaccinia virus)	VR (Measles morbillivirus)	VR (Human respirovirus 3)	Ki [1] [µM]	Ki (Adenosine deaminase) [µM]
Nc1ncnc2c1ncn2C1CC(O)C(O)C(COP(=O)(O)O)O1 (stereo not given)	0.44	0	0.24	0.16		
Nc1ccn(C2CC(O)C(O)C(CO)O2)c(=O)n1 (stereo not given)	0	0	0.5	0.15		
Cc1cn(C2CC(O)C(O)C(CO)O2)c(=O)[nH]c1=O (stereo not given)					12	
Nc1ncnc2c1ncn2C1CC(O)C(O)C(CO)O1 (stereo not given)	0	0	0.9	0.35		
O=c1ccn(C2CC(O)C(O)C(COP(=O)(O)O)O2)c(=O)[nH]1 (stereo not given)	0.74	0.28	0.44	0.64		
Nc1ncnc2ncn(C3CC(O)C(O)C(CO)O3)c12 (stereo not given)	0.08	0.22	0	0		
Nc1nc(O)c2ncn(C3CC(O)C(O)C(CO)O3)c2n1 (stereo not given)	1.06	0.19	0.3	0		
O=c1ccn(C2CC(O)C(O)C(CO)O2)c(=O)[nH]1 (stereo not given)	0.06	0.25	0	0		
OCC1OC(n2cnc3c(O)ncnc32)CC(O)C1O (stereo not given)	0.07	0.1	0	0.06		
Nc1nc(N)c2ncn(C3CC(O)C(O)C(CO)O3)c2n1 (stereo not given)	0.62	0.22	0.54	0.25		
Nc1ccn(C2CC(O)C(O)C(COP(=O)(O)O)O2)c(=O)n1 (stereo not given)		0.25	0.06	0.28		
Nc1nc(Cl)nc2c1ncn2C1CC(O)C(O)C(CO)O1 (stereo not given)	0.34	0.04	0.05	0		
OC[C@H]1O[C@@H](n2cnc3c(O)ncnc32)C[C@@H]1O [DEOXYINOSINE]						150
OC[C@H]1O[C@@H](n2cnc3c(O)ncnc32)[C@H](O)[C@@H]1O [INOSINE]						500
Nc1ncnc2c1ncn2[C@@H]1C=C(CO)[C@@H](O)[C@H]1O [NEOPLANOCIN A]	1.39	1.38	0.75	1.6		
